Measurements reported in ChEMBL document CHEMBL6087457, “Discovery of MDI-114215: A Potent and Selective LIMK Inhibitor To Treat Fragile X Syndrome” (J Med Chem, 2025).
Activity calls are given as the source filed them. The calls are words filed in the database; no cut-off is given here.

Key:
[1] = target: LIM domain kinase 1 (Mus musculus) (UniProt P53668); assay: Ex vivo inhibition of LIMK in hippocampus of mouse assessed as reduction in p-cofilin level at 3 uM incubated for 30 mins by Western blot analysis; format: functional
LIM domain kinase 1 (Mus musculus), sequence (P53668 whole entry, the tested form may be a part): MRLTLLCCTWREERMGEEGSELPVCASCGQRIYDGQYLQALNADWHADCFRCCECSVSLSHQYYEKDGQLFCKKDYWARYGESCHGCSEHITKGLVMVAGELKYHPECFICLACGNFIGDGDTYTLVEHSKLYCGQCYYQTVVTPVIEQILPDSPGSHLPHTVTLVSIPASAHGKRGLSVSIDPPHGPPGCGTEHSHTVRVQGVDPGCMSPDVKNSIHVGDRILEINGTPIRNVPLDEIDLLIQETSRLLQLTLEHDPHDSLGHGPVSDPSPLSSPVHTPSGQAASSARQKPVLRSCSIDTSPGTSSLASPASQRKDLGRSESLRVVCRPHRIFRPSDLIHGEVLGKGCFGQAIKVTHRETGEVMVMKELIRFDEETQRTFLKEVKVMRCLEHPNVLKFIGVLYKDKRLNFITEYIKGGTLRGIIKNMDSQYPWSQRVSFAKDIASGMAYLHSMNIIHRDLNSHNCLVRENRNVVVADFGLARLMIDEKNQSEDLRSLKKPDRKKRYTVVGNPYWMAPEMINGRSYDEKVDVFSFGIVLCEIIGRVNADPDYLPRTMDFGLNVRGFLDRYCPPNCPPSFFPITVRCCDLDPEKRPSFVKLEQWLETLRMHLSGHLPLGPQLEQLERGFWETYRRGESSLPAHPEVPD
How it was run: (§1)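 Acute hippocampal slices from P7–9 WT and Fmr1 KO mice, incubated with vehicle (DMSO) or 3 μM LIMK inhibitor. p-Cofilin and total cofilin measured by Western blot and expressed as a p-cofilin/cofilin ratio. n = 2–4 animals per group. Significance by one-way ANOVA with Dunnett's multiple comparisons test.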

[2] = target: LIM domain kinase 1 (Mus musculus) (UniProt P53668); assay: Ex vivo inhibition of LIMK in hippocampus of Fmr1 KO mouse model of FXS assessed as reduction in p-cofilin level at 3 uM incubated for 30 mins by Western blot analysis; format: functional; how it was run: as §1
[3] = Toxicity in CD-1 mouse assessed as adverse microscopic findings at 30 mg/kg/day, ip treated daily for 28 days; format: organism-based; details: in vivo, 672 h, time 28 day
How it was run: (§2)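 Male CD-1 mice, 6 weeks old at start, dosed with vehicle or 30 mg/kg/day i.p. once daily for 28 days, followed by a 2-week treatment-free recovery. Endpoints: body weight, food consumption, clinical signs, macro- and microscopic pathology, and organ weights (male sexual organs) after […] of dosing and after recovery. Data given as mean ± SEM.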

[4] = Toxicity in CD-1 mouse assessed as body weight change at 30 mg/kg/day, ip treated daily for 28 days; format: organism-based; details: in vivo, 672 h, time 28 day; how it was run: as §2
[5] = Drug concentration in brain of CD-1 mouse at 30 mg/kg/day, ip treated daily for 28 days; format: ADME, organism-based; details: time 28 day, read-out: Ct
[6] = Toxicity in CD-1 mouse assessed as effect on food consumption at 30 mg/kg/day, ip treated daily for 28 days; format: organism-based; details: in vivo, 672 h, time 28 day; how it was run: as §2
[7] = Toxicity in CD-1 mouse assessed as inflammatory cell infiltration in epididymis at 30 mg/kg/day, ip treated daily for 28 days measured after 14 days of recovery period; format: organism-based; details: in vivo, 672 h, time 28 day; how it was run: as §2
[8] = Toxicity in CD-1 mouse assessed as adverse clinical signs at 30 mg/kg/day, ip treated daily for 28 days; format: organism-based; details: in vivo, 672 h, time 28 day; how it was run: as §2
[9] = Toxicity in CD-1 mouse assessed as change in seminal vesicle weight at 30 mg/kg/day, ip treated daily for 28 days; format: organism-based; details: in vivo, 672 h, time 28 day; how it was run: as §2
Cytochrome P450 1A2 = target: T1, Cytochrome P450 1A2 (Homo sapiens, UniProt P05177); assay: Inhibition of CYP1A2 (unknown origin); format: ADME, microsomes, Liver, Microsome
T1 sequence (P05177 whole entry): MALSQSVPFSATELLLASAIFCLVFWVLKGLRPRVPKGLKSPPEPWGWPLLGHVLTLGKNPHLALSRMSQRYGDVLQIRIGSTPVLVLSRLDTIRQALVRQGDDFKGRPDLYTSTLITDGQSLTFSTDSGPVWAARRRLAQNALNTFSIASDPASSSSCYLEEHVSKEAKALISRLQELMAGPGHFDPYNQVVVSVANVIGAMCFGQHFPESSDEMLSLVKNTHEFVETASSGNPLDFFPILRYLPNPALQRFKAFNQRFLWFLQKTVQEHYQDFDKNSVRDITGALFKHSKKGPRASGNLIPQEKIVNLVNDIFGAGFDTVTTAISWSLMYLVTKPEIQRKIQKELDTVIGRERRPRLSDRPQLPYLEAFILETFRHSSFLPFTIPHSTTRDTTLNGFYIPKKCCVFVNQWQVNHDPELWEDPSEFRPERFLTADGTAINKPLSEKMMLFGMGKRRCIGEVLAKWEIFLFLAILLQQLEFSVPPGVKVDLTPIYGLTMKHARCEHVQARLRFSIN

[10] = Toxicity in CD-1 mouse assessed as change in prostate weight at 30 mg/kg/day, ip treated daily for 28 days; format: organism-based; details: in vivo, 672 h, time 28 day; how it was run: as §2
Cytochrome P450 2D6 = Cytochrome P450 2D6 (Homo sapiens, UniProt P10635); assay: Inhibition of CYP2D6 (unknown origin); format: ADME, microsomes, Liver, Microsome
Cytochrome P450 2D6, sequence (P10635 whole entry): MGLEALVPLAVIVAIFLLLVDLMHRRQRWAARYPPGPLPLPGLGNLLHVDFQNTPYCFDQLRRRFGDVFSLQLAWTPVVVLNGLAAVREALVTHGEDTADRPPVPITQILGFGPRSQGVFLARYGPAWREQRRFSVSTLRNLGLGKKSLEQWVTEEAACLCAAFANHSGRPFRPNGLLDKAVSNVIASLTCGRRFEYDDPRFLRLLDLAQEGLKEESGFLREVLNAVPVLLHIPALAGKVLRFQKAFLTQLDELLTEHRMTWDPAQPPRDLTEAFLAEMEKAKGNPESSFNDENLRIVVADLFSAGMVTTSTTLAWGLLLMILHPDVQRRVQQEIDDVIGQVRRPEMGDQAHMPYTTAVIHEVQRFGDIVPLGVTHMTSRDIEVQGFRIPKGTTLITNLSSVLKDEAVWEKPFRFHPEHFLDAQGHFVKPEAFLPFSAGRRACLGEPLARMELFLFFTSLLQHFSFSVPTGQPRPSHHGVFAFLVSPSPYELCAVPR

[11] = Toxicity in CD-1 mouse assessed as change in testis weight at 30 mg/kg/day, ip treated daily for 28 days; format: organism-based; details: in vivo, 672 h, time 28 day; how it was run: as §2
[12] = Drug concentration in plasma of CD-1 mouse at 30 mg/kg/day, ip treated daily for 28 days; format: ADME, organism-based; details: time 28 day
Cytochrome P450 2C19 = Cytochrome P450 2C19 (Homo sapiens, UniProt P33261); assay: Inhibition of CYP2C19 (unknown origin); format: ADME, microsomes, Liver, Microsome
Cytochrome P450 2C19, sequence (P33261 whole entry): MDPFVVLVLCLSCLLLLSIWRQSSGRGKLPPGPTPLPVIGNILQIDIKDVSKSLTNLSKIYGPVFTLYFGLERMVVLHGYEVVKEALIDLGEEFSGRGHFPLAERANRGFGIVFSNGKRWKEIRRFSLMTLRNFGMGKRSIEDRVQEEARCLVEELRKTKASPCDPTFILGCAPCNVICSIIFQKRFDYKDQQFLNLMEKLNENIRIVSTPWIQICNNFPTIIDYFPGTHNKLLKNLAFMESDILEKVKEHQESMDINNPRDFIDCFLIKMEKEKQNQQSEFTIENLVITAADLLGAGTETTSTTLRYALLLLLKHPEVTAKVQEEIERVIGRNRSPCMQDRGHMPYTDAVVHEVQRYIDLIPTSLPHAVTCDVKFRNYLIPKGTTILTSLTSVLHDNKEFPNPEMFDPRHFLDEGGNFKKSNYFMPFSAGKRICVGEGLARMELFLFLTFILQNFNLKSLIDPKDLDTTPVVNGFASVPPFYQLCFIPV

[13] = Toxicity in CD-1 mouse assessed as change in epididymis weight at 30 mg/kg/day, ip treated daily for 28 days; format: organism-based; details: in vivo, 672 h, time 28 day; how it was run: as §2
[14] = Toxicity in CD-1 mouse assessed as drug tolerance at 30 mg/kg/day, ip treated daily for 28 days; format: organism-based; details: in vivo, 672 h, time 28 day; how it was run: as §2
[15] = Toxicity in CD-1 mouse assessed as adverse macroscopic findings at 30 mg/kg/day, ip treated daily for 28 days; format: organism-based; details: in vivo, 672 h, time 28 day; how it was run: as §2

Row | Structure (SMILES) | inhibition [1] | inhibition [2] | Activity [3] | Activity [4] | concentration at 672 h [5] [nM] | Activity [6] | Activity [7] | Activity [8] | Activity [9] | IC50 (Cytochrome P450 1A2) [µM] | Activity [10] | IC50 (Cytochrome P450 2D6) [µM] | Activity [11] | concentration at 672 h [12] [nM] | IC50 (Cytochrome P450 2C19) [µM] | Activity [13] | Activity [14] | Activity [15]
1 | Cc1c[nH]c2ncnc(-c3ccc(NC(=O)N(CCO)c4ccccc4)cc3)c12 | Active | Active |  |  |  |  |  |  |  |  |  |  |  |  |  |  |  | 
2 | O=C(c1ccc(S(=O)(=O)Nc2ccccc2)cc1)N(Cc1ccc(NCCO)cc1)CC1CC1 |  |  | Non-toxic | Non-toxic | 62 | Non-toxic | Non-toxic | Non-toxic | Non-toxic | > 25 | Non-toxic | > 25 | Non-toxic | 903 | 11 | Non-toxic | Non-toxic | Non-toxic
3 | CCn1c(=O)c(-c2ccc(Cl)cc2Cl)cc2cnc(Nc3ccc(N4CCNCC4)c(F)c3)nc21 | Active | Active |  |  |  |  |  |  |  |  |  |  |  |  |  |  |  | 
